Laboratory results reported in ChEMBL document CHEMBL5046274, “Identification and Optimization of Novel Small-Molecule Cas9 Inhibitors by Cell-Based High-Throughput Screening” (J Med Chem, 2022).
Calls of active or inactive are those of the source. The rule behind the calls is not given here.

What was measured:
Streptococcus pyogenes [1] = experiment: Inhibition of Streptococcus pyogenes Cas9 at 500 microM by Cas9 cleavage assay
In short: (§1)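 Recombinant SpyCas9 (5 nM) preincubated with compound in DMSO (final 5% v/v) for 15 min at 37 °C in PBS + 10 mM MgCl2 + 0.02% Triton X-100. Then 6 nM preformed crRNA/tracrRNA gRNA for 5 min, then 1 nM PCR-amplified target DNA for 30 min. Quenched with proteinase K, run on a 1% agarose gel, bands quantified by densitometry. Run in triplicate; IC50 from a four-parameter logistic fit.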

[2] = Inhibition of Streptococcus pyogenes Cas9 by Cas9 cleavage assay; in short: as §1
Streptococcus pyogenes [3] = experiment: Inhibition of Streptococcus pyogenes Cas9 assessed as inhibition of Csp9:gRNA complex formation at 200 to 500 uM; settings: dose 200-500 µM
Streptococcus pyogenes [4] = experiment: Inhibition of Streptococcus pyogenes Cas9 at 200 microM by Cas9 cleavage assay; in short: as §1
Streptococcus pyogenes [5] = experiment: Binding affinity to Streptococcus pyogenes Cas9 by 1D 1H-NMR-WaterLOGSY spectrum analysis
In short: (§2)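 NMR ligand-binding on apo-SpyCas9 with standard pulse sequences. For WaterLOGSY, bound ligands give signals of opposite (negative) phase to non-binders. Alanine is added to the cocktail at the ligand concentration as a phasing reference.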

Streptococcus pyogenes [6] = experiment: Binding affinity to Streptococcus pyogenes Cas9 by 1H-19F-(CPMG)-NMR analysis; in short: as §2
Streptococcus pyogenes [7] = experiment: Inhibition of Streptococcus pyogenes Cas9 assessed as inhibition of Csp9:gRNA complex formation
Streptococcus pyogenes [8] = experiment: Inhibition of Streptococcus pyogenes Cas9 assessed as inhibition of Csp9:gRNA complex formation at 200 uM by EMSA assay
In short: (§3)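 EMSA in PBS + 10 mM MgCl2 + 0.02% Triton X-100. Compound incubated with 200 nM apo-SpyCas9 for 5 min at 37 °C, then 200 nM Atto550-labelled crRNA/tracrRNA gRNA added for 15 min. Complexes resolved on a 6% TBE gel and visualised by fluorescence.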

Streptococcus pyogenes [9] = experiment: Inhibition of Streptococcus pyogenes apo-Cas9 assessed as inhibition of Csp9:gRNA complex formation at 10 to 200 uM by EMSA assay; settings: dose 10-200 µM; in short: as §3

## Oc1c(C(c2ccccn2)N2CCC(Cc3ccccc3)CC2)cc(Cl)c2cccnc12 (configuration not stated)
Streptococcus pyogenes [1]
  Activity: Active

## Cc1cc(NS(=O)(=O)c2ccc(-c3cccc(C(=O)N4CCC(C)CC4)c3)cc2)no1
[2]
  IC50: 223 µM

## CC1CCN(C(=O)c2cccc(-c3ccccc3)c2)CC1
[2]
  IC50: 28 µM

## Cc1cc(NS(=O)(=O)c2cccc(-c3ccccc3)c2)no1
[2]
  IC50: 129 µM

## Cc1cc(NS(=O)(=O)c2cc(-c3nc(C)c(C(=O)N4CCC(C)CC4)s3)n(C)c2C)no1
Streptococcus pyogenes [1]
  Activity: Active
[2]
  IC50: 246 µM
Streptococcus pyogenes [3]
  inhibition: Active

## CC1CCN(C(=O)c2cccc(-c3ccc(C(F)(F)F)cc3)c2)CC1
[2]
  IC50: 28 µM

## Cc1ccnc(NS(=O)(=O)c2cc(-c3nc(C)c(C(=O)N4CCC(C)CC4)s3)n(C)c2C)c1
Streptococcus pyogenes [4]
  Activity: inactive

## Cc1cc(NS(=O)(=O)c2cccc(-c3ccc(Cl)c(Cl)c3)c2)no1
[2]
  IC50: 14 µM

## Cc1cc(NS(=O)(=O)c2cc(-c3ccc(Cl)c(Cl)c3)cc(C(F)(F)F)c2)no1
[2]
  IC50: 7.02 µM
Streptococcus pyogenes [5]
  Activity: Active
Streptococcus pyogenes [6]
  Activity: Active
Streptococcus pyogenes [7]
  inhibition: Active
Streptococcus pyogenes [8]
  inhibition: Active
Streptococcus pyogenes [9]
  inhibition: Active

## Cc1cc(NS(=O)(=O)c2ccc(-c3ccccc3)cc2)no1
[2]
  IC50: 189 µM
